Measured values as given in ChEMBL document CHEMBL2163200, “Synthesis, biological evaluation, and structure-activity relationships of novel substituted N-phenyl ureidobenzenesulfonate derivatives blocking cell cycle progression in S-phase and inducing DNA double-strand breaks” (J Med Chem, 2012).
Activity calls are given as the source filed them. The calls are words filed in the database; no cut-off is given here.

Key:
HT-1080 [1] = experiment: Antitumor activity against human HT1080 cells xenografted in chicken chorioallantoic membrane assessed as inhibition of tumor growth at 1 ug per egg, iv administered on day 11 measured on day 17 by CAM assay; format: functional
How it was run: (§1)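 HT-1080 fibrosarcoma cells (3.5 × 105/egg) were applied onto freshly exposed CAM of fertilized chicken eggs. On day 11, drug from a DMSO stock was diluted in Cremophor EL/99% ethanol/PBS (1/1/14 v/v) and 100 μL was injected into a vein under the CAM. Groups of 10–12 eggs were kept to day 17, embryos were euthanized at 4 °C for ≥4 h, and tumor wet weight was recorded.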

[2] = Toxicity in fertilized chicken embryo assessed as mortality rate at 1 ug per egg, iv administered on day 11 measured on day 17 by CAM assay; format: organism-based, Gallus gallus; details: in vivo, read-out: Activity
How it was run: (§2)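 Fertilized chicken eggs grafted on the CAM with HT-1080 cells (3.5 × 105/egg) received a 100 μL intravenous injection under the CAM on day 11. The drug was diluted in Cremophor EL/99% ethanol/PBS (1/1/14 v/v). Groups held 10–12 eggs and were incubated until day 17, when dead embryos and signs of toxicity were counted per group.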

Jurkat [3] = experiment: Cell cycle arrest in human Jurkat E6-1 cells assessed as accumulation at G0/G1 phase at 74 uM after 24 hrs by FACS flow cytometry; format: functional
How it was run: (§3)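 Jurkat E6 cells cultured in RPMI 1640 with 10% FBS at 37 °C, 5% CO2. Compounds serially diluted in medium, starting 50% above the M21 IC50. 4.0 × 10^5 cells were exposed for 24 h. Cells were washed with PBS, chicken red blood cells added as internal standard, and fixed in ice-cold EtOH. After 1 h on ice in PBS with 1 μg/mL DAPI, phase distribution was read by flow cytometry. DMSO-treated cells served as control.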

Jurkat [4] = experiment: Cell cycle arrest in human Jurkat E6-1 cells assessed as accumulation at S phase at 74 uM after 24 hrs by FACS flow cytometry; format: functional
How it was run: (§4)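 Jurkat E6 T-lymphoblasts in RPMI 1640 with 10% FBS, 37 °C, 5% CO2. […] Chicken red blood cells were added as internal standard. Cells were fixed in ice-cold EtOH and stained with 1 μg/mL DAPI on ice for 1 h before flow cytometry of phase distribution. Vehicle control was 0.5% DMSO.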

Jurkat [5] = experiment: Cell cycle arrest in human Jurkat E6-1 cells assessed as accumulation at G2/M phase at 74 uM after 24 hrs by FACS flow cytometry; format: functional
How it was run: (§5)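 Jurkat E6 cells grown in RPMI 1640 with 10% FBS at 37 °C, 5% CO2. Compounds were serially diluted in medium starting 50% above the M21 IC50. 4.0 × 10^5 cells were exposed for 24 h, then washed and spiked with chicken red blood cells as internal standard. Cells were fixed in ice-cold ethanol, stained with 1 μg/mL DAPI on ice for 1 h, and phase distribution was read by flow cytometry. The control was 0.5% DMSO.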

HT-29 = experiment: Cytotoxicity against human HT-29 cells after 48 hrs by SRB assay; format: functional, cell-based; details: HT-29, 48 h
How it was run: (§6)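 NCI sulforhodamine B protocol. Cells were grown in high-glucose DMEM with 5% FBS and seeded per well at 4 × 10^3 (HT-29), 3.5 × 10^3 (M21) or 3 × 10^3 (MCF-7), then allowed 24 h to attach. Serial dilutions from 200 μM to 780 nM final were applied in DMSO <0.5% for 48 h. Cells were fixed with cold TCA (10% final) and stained with SRB, with absorbance read at 530–568 nm. Growth inhibition was computed against day-0 plates, giving the 50% inhibitory concentration. At least two experiments in triplicate, CV <10%.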

M21 [6] = experiment: Cytotoxicity against human M21 cells after 48 hrs by SRB assay; format: functional, cell-based; details: M21, 48 h; how it was run: as §6
MCF7 = experiment: Cytotoxicity against human MCF7 cells after 48 hrs by SRB assay; format: functional, cell-based; details: MCF7, 48 h; how it was run: as §6
Jurkat [7] = experiment: Cell cycle arrest in human Jurkat E6-1 cells assessed as accumulation at S phase at 23 uM after 24 hrs by FACS flow cytometry; format: functional; how it was run: as §5
Jurkat [8] = experiment: Cell cycle arrest in human Jurkat E6-1 cells assessed as accumulation at G2/M phase at 23 uM after 24 hrs by FACS flow cytometry; format: functional; how it was run: as §5
Jurkat [9] = experiment: Cell cycle arrest in human Jurkat E6-1 cells assessed as accumulation at G0/G1 phase at 23 uM after 24 hrs by FACS flow cytometry; format: functional; how it was run: as §3
Jurkat [10] = experiment: Cell cycle arrest in human Jurkat E6-1 cells assessed as accumulation at S phase at 200 uM after 24 hrs by FACS flow cytometry; format: functional; how it was run: as §5
Jurkat [11] = experiment: Cell cycle arrest in human Jurkat E6-1 cells assessed as accumulation at G2/M phase at 200 uM after 24 hrs by FACS flow cytometry; format: functional; how it was run: as §5
Jurkat [12] = experiment: Cell cycle arrest in human Jurkat E6-1 cells assessed as accumulation at G0/G1 phase at 200 uM after 24 hrs by FACS flow cytometry; format: functional; how it was run: as §3
Jurkat [13] = experiment: Cell cycle arrest in human Jurkat E6-1 cells assessed as accumulation at G0/G1 phase at 43 uM after 24 hrs by FACS flow cytometry; format: functional; how it was run: as §3
Jurkat [14] = experiment: Cell cycle arrest in human Jurkat E6-1 cells assessed as accumulation at S phase at 43 uM after 24 hrs by FACS flow cytometry; format: functional; how it was run: as §4
Jurkat [15] = experiment: Cell cycle arrest in human Jurkat E6-1 cells assessed as accumulation at G2/M phase at 43 uM after 24 hrs by FACS flow cytometry; format: functional; how it was run: as §5
Jurkat [16] = experiment: Cell cycle arrest in human Jurkat E6-1 cells assessed as accumulation at G0/G1 phase at 0.60 uM after 24 hrs by FACS flow cytometry; format: functional; how it was run: as §3
Jurkat [17] = experiment: Cell cycle arrest in human Jurkat E6-1 cells assessed as accumulation at S phase at 0.60 uM after 24 hrs by FACS flow cytometry; format: functional; how it was run: as §5
Jurkat [18] = experiment: Cell cycle arrest in human Jurkat E6-1 cells assessed as accumulation at G2/M phase at 0.60 uM after 24 hrs by FACS flow cytometry; format: functional; how it was run: as §3
M21 [19] = experiment: Induction of DNA damage response in human M21 cells assessed as phosphorylation of H2AX into gammaH2AX at IC50 after 24 hrs by DAPI staining-based immunofluorescence assay; format: functional, cell-based
How it was run: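 M21 cells (1 × 10^5) on fibronectin-coated coverslips, grown 24 h, then exposed to agent for 24 h at 37 °C; 0.5% DMSO control. Fixed with 3.7% formaldehyde and permeabilized with 0.1% saponin/3% BSA. Probed with mouse anti-H2AX pS139 antibody for 2 h at room temperature. Nuclei counterstained with DAPI; nuclear γH2AX foci viewed by epifluorescence microscopy.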

HT-1080 [20] = experiment: Antitumor activity against human HT1080 cells xenografted in chicken chorioallantoic membrane assessed as inhibition of tumor growth at 30 ug per egg, iv administered on day 11 measured on day 17 by CAM assay; format: functional; how it was run: as §1
[21] = Toxicity in fertilized chicken embryo assessed as mortality rate at 30 ug per egg, iv administered on day 11 measured on day 17 by CAM assay; format: organism-based, Gallus gallus; details: in vivo, read-out: Activity; how it was run: as §2
Jurkat [22] = experiment: Cell cycle arrest in human Jurkat E6-1 cells assessed as accumulation at S phase at 19 uM after 24 hrs by FACS flow cytometry; format: functional; how it was run: as §5
Jurkat [23] = experiment: Cell cycle arrest in human Jurkat E6-1 cells assessed as accumulation at G2/M phase at 19 uM after 24 hrs by FACS flow cytometry; format: functional; how it was run: as §5
Jurkat [24] = experiment: Cell cycle arrest in human Jurkat E6-1 cells assessed as accumulation at G0/G1 phase at 19 uM after 24 hrs by FACS flow cytometry; format: functional; how it was run: as §3

Row | Structure (SMILES) | IC50 (HT-29) [µM] | IC50 (M21 [6]) [µM] | IC50 (MCF7) [µM] | Activity (Jurkat [10]) [%] | Activity (Jurkat [11]) [%] | Activity (Jurkat [12]) [%] | further results
1 | COc1ccc(/C=C\c2cc(OC)c(OC)c(OC)c2)cc1O [COMBRETASTATIN A4] | – | – | – | – | – | – | TGI (HT-1080 [1]): 49%; mortality at 6 days [2]: 21%
2 | CCNC(=O)Nc1cccc(S(=O)(=O)Nc2ccccc2C)c1 | 102 | 131 | 108 | – | – | – | Activity (Jurkat [3]): 46%; Activity (Jurkat [4]): 34%; Activity (Jurkat [5]): 20%
3 | CCc1ccccc1OS(=O)(=O)c1cccc(NC(=O)NCCCl)c1 | 4.3 | 4.8 | 5.3 | – | – | – | –
4 | CCCc1ccccc1OS(=O)(=O)c1cccc(NC(=O)NCC)c1 | – | 25 | – | – | – | – | Activity (Jurkat [7]): 44%; Activity (Jurkat [8]): 10%; Activity (Jurkat [9]): 46%
5 | CCc1ccccc1NS(=O)(=O)c1ccc(NC(=O)NCCCCl)cc1 | > 200 | > 200 | > 200 | 39 | 16 | 45 | –
6 | CCNC(=O)Nc1cccc(S(=O)(=O)Nc2ccccc2CC)c1 | 15 | > 100 | 48 | – | – | – | Activity (Jurkat [13]): 40%; Activity (Jurkat [14]): 41%; Activity (Jurkat [15]): 19%
7 | Cc1ccccc1NS(=O)(=O)c1ccc(NC(=O)NCCCCl)cc1 | 64 | > 200 | > 200 | 38 | 15 | 47 | –
8 | CCCc1ccccc1OS(=O)(=O)c1ccc(NC(=O)NCC)cc1 | 2.4 | 0.8 | 1.3 | – | – | – | Activity (Jurkat [16]): 12%; Activity (Jurkat [17]): 81%; Activity (Jurkat [18]): 7%; Activity (M21 [19]): Active; TGI (HT-1080 [20]): 65%; mortality at 6 days [21]: 10%
9 | Cc1ccc(OS(=O)(=O)c2ccc(NC(=O)NCCCl)cc2)cc1 | 30 | 21 | 33 | – | – | – | Activity (Jurkat [22]): 57%; Activity (Jurkat [23]): 11%; Activity (Jurkat [24]): 32%
10 | CCc1ccccc1NS(=O)(=O)c1cccc(NC(=O)NCCCCl)c1 | 96 | > 200 | 43 | 35 | 15 | 50 | –
